Series [1] in a line: Kinetic solubility of the compound in water up to 250 uM by laser nephelometry. Type of series: physicochemical. Conditions: read-out: Kinetic_solubility. The method in brief: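 Measured in water after dilution from a DMSO solution of compound.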
A short description of series [2]: Selectivity ratio of pEC50 for African green monkey Vero cells to pEC50 for Trypanosoma cruzi amastigote forms infected in African green monkey Vero cells. The series is classed as toxicity. Put shortly: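 Ratio of Vero pEC50 to T. cruzi intracellular amastigote pEC50, with both values from the Vero-cell amastigote culture format.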
The test system of the next series is Trypanosoma cruzi. The experiment in a line: Antitrypanosomal activity against Trypanosoma cruzi amastigote forms infected in African green monkey Vero cells. The series is classed as functional, organism-based. Put shortly:
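T. cruzi amastigotes cultured intracellularly in Vero host cells. EC50 determined from concentration-response, reported as pEC50. Mean of two determinations ± range, or of three or more ± standard deviation, depending on the series.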

In a further series the test system is Vero. The series is described as follows: Cytotoxicity against African green monkey Vero cells. Type of series: cell-based. To be noted: Chlorocebus sabaeus.
Series [3] in a line: Intrinsic clearance in CD-1 mouse liver microsomes at 0.5 uM after 30 mins in presence of NADPH by UPLC-MS/MS analysis. Conditions: 0.5 h. Type of series: ADME, microsome. In general terms: Microsomes from liver hold many membrane-bound enzymes, among them those of drug oxidation.
Series [4] concerns the target Sterol 14-alpha demethylase (Trypanosoma cruzi (strain CL Brener), UniProt Q7Z1V1). The experiment in a line: (§1) Inhibition of Trypanosoma cruzi CYP51.
The target of series [5] is Sterol 14-alpha demethylase (Trypanosoma cruzi (strain CL Brener)) (UniProt Q7Z1V1). The series is described as §1.
Series [6] deals with Voltage-gated inwardly rectifying potassium channel KCNH2 (Homo sapiens, UniProt Q12809). The experiment in a line: Inhibition of human ERG.
The target of a further series is Cannabinoid receptor 1 (Homo sapiens, UniProt P21554). The series is described as follows: Inhibition of CB1 (unknown origin).
For another series, the target named is Aurora kinase B (Homo sapiens, UniProt Q96GD4). The series is described as follows: Inhibition of aurora B (unknown origin).

pEC50, pIC50: −log10 of the molar value. Converted amounts (≈) assume the structure as drawn. The source made the active and inactive calls. The calls are words filed in the database; no cut-off is given here.

Sequence of Sterol 14-alpha demethylase (Trypanosoma cruzi (strain CL Brener)) (Q7Z1V1 whole entry, looked up): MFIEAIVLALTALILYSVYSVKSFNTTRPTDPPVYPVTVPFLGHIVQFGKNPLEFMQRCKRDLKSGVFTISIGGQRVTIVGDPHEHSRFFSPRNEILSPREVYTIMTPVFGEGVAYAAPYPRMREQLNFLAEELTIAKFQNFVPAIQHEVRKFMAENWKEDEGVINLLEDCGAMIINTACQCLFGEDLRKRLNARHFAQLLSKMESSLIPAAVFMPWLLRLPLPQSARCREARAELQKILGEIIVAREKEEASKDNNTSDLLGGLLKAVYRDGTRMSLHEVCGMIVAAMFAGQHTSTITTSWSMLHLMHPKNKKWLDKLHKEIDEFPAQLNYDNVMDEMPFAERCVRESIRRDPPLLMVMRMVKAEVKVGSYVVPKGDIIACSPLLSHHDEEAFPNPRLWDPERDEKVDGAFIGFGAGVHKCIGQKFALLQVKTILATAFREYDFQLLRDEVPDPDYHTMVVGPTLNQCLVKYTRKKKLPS
Sequence of Voltage-gated inwardly rectifying potassium channel KCNH2 (Q12809 whole entry): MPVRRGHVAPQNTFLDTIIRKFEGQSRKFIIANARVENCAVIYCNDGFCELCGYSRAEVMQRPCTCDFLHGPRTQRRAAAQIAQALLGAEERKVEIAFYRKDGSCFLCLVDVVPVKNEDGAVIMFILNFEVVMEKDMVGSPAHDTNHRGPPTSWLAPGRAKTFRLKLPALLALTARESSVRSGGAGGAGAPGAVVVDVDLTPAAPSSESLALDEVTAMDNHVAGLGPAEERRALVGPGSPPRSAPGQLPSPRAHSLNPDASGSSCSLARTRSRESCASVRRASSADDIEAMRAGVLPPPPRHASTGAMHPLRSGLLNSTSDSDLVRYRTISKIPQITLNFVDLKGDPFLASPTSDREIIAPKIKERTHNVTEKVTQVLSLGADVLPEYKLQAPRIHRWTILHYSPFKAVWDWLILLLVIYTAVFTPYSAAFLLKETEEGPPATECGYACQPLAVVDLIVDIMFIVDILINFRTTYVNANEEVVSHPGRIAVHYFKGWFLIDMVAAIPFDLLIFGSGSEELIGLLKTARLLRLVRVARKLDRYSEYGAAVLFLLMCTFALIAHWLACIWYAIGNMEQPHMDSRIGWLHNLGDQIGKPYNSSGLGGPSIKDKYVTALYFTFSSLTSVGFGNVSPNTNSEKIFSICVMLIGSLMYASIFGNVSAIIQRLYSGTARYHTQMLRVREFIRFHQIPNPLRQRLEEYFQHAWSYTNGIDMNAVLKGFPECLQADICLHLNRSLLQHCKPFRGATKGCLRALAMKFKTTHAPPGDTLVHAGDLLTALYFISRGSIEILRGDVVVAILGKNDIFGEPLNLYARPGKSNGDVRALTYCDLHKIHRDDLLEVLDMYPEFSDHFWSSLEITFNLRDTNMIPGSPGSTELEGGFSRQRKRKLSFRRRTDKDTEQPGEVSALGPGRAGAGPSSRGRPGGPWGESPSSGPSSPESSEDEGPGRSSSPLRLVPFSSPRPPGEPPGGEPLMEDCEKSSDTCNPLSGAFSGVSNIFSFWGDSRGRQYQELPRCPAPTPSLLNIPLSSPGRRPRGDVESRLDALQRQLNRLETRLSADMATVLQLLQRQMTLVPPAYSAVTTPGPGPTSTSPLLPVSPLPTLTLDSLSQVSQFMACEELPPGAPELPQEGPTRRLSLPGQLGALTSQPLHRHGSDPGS
Sequence of Aurora kinase B (Q96GD4 whole entry): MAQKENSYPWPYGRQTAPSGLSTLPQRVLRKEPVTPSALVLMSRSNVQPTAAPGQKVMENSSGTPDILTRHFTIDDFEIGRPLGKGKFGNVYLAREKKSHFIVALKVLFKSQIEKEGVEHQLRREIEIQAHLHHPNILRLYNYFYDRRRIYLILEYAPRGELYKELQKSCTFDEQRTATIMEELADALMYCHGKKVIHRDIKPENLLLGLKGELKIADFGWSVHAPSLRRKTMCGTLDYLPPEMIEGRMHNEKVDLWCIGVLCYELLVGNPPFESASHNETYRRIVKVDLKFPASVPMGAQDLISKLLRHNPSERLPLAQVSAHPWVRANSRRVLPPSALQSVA
Sequence of Cannabinoid receptor 1 (P21554 whole entry): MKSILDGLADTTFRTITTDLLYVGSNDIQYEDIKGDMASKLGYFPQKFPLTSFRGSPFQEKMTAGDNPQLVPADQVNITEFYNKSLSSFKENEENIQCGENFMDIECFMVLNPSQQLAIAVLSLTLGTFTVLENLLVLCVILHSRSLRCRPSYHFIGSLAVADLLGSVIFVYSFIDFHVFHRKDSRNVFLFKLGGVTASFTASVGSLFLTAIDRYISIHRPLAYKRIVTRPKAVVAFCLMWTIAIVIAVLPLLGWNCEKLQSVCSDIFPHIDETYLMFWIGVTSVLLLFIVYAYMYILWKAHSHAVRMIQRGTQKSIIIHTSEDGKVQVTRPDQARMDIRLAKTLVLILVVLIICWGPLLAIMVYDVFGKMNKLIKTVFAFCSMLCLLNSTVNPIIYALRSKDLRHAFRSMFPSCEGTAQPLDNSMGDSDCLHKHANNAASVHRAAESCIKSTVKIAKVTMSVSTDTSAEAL
Sequence of Sterol 14-alpha demethylase (Q7Z1V1 whole entry): as the sequence (Q7Z1V1 whole entry, looked up) above

Take `COc1cc(Nc2nccc(N(C)C)n2)ccc1F`: the solubility kinetic in series [1] was 160 µM (≈ 42 µg/mL). The selectivity ratio in series [2] was > 13. Besides, the pEC50 was 5.40 with Trypanosoma cruzi and < 4.30 in the series with Vero. Also, in series [3], the CLH worked out at 29 mL/min/g.
The like results for `COc1cccc(Nc2cc(C)nc(NCc3ccccc3)n2)c1` were, in that order, > 250 µM, 40, 6.70, 5.10 and 20 mL/min/g.
`COc1ccccc1NC(=O)c1ccc(Nc2nc(C)cc(N(C)C)n2)cc1`: the selectivity ratio in [2] was determined as 1.3. For the same compound, the pEC50 in the series on Trypanosoma cruzi was 6.10; in the series on Vero, 6.20.
With `COc1cc(Nc2nc(C)cc(NCc3ccccc3)n2)ccc1F`, the solubility kinetic in series [1] was > 250 µM. In addition, in [2], the selectivity ratio was found to be 6.3. Further, the pEC50 was 6.10 in the series with Trypanosoma cruzi and 5.30 with Vero. Besides, in series [3], the CLH is 8 mL/min/g.
On to `COc1cc(OC)cc(C(=O)Nc2ccc(Nc3nc(C)cc(N(C)C)n3)cc2)c1`, for which the pIC50 in series [4] was < 5.00. Besides, the solubility kinetic in series [1] was determined as 20 µM (≈ 8.15 µg/mL). In addition, the selectivity ratio in series [2] was determined as 40. For the same compound, the pEC50 with Trypanosoma cruzi was 6.80. Further, the CLH in [3] turned out to be 0.7 mL/min/g.
`Cc1cc(N(C)C)nc(Nc2ccc(C(=O)NCc3ccccc3)cc2)n1`: the selectivity ratio in series [2] was 4. Besides, the pEC50 with Trypanosoma cruzi is 5.90; in the series with Vero, 5.30.
As for `Cc1cc(N(C)C)nc(NC2CCN(C(=O)Cc3ccc(F)cc3F)CC2)n1`, the selectivity ratio in series [2] is > 16. Moreover, in the series on Vero, the pEC50 is < 4.30.
As to `COc1cc(Nc2nc(N(C)C)cc(C(F)(F)F)n2)ccc1F`, in series [1], the solubility kinetic is 110 µM (≈ 36.3 µg/mL). The selectivity ratio in series [2] is > 2. Further, the pEC50 in the series on Trypanosoma cruzi was 4.60; with Vero, < 4.30.
With `COc1cc(Nc2nc(C)cc(N3CCOCC3)n2)ccc1F`, the solubility kinetic in series [1] is > 250 µM. In series [2], the selectivity ratio was > 6. Besides, the negative logarithm of the EC50 (pEC50) in the series on Trypanosoma cruzi was 5.10; in the series on Vero, < 4.30. Also, the CLH in series [3] was 18 mL/min/g.
On to `COc1cc(Nc2nc(C(=O)N3CCCC3)cc(N(C)C)n2)ccc1F`, for which the solubility kinetic in series [1] was > 250 µM. Moreover, the selectivity ratio in series [2] was > 1.6. Besides, in the series on Vero, the pEC50 was < 4.30. The CLH in [3] is 3.4 mL/min/g.
The like results for `COc1cc(Nc2cc(C)nc(NCc3ccccc3)n2)ccc1F` were, in that order, 180 µM (≈ 60.9 µg/mL), 63, 5.30 and 10 mL/min/g.
`COc1cc(Nc2nc(C)cc(N(C)C)n2)ccc1F`: the inhibition entry in series [5] was “inactive”. Further, the pIC50 in series [6] was 5.30. The solubility kinetic in series [1] is > 250 µM. The selectivity ratio in [2] was 80. The pEC50 with Trypanosoma cruzi is 6.40. Also, the CLH in series [3] is 17 mL/min/g.
Turning to `COc1cc(Nc2nc(C)cc(N3CCCC(C#N)C3)n2)ccc1F` (centres undefined), the solubility kinetic in series [1] stood at 219 µM (≈ 74.8 µg/mL). In series [2], the selectivity ratio worked out at 5. The pEC50 in the series with Trypanosoma cruzi was 5.10.
As for `Cc1cc(N(C)C)nc(NCc2ccc(Cl)cc2)n1`, the solubility kinetic in series [1] is > 250 µM. The selectivity ratio in [2] was 25. In addition, the pEC50 is 6.00 in the series with Trypanosoma cruzi and 4.60 in the series with Vero. In addition, the CLH in series [3] is 12 mL/min/g.
The like results for `Cc1cc(N(C)C)nc(Nc2ccc3c(c2)OCO3)n1` were, in that order, > 250 µM, > 40, 5.90, < 4.30 and 14 mL/min/g.
The like results for `Cc1cc(Nc2ccc(F)cc2)nc(NCc2ccccc2)n1` were, in that order, > 250 µM, 20, 6.40, 5.10 and 10 mL/min/g.
On to `COc1cc(Nc2nc(C)cc(N3CCCC3)n2)ccc1F`, for which, in [1], the solubility kinetic is 220 µM (≈ 66.5 µg/mL). Moreover, in series [2], the selectivity ratio was determined as 63. For the same compound, the CLH in [3] stood at 14 mL/min/g.
`COc1cc(Nc2nc(C)cc(N3CCCCC3)n2)ccc1F`: in series [1], the solubility kinetic was 160 µM (≈ 50.6 µg/mL). For the same compound, the selectivity ratio in series [2] was 16. Moreover, the pEC50 with Trypanosoma cruzi is 6.00; in the series on Vero, 4.80. Moreover, in [3], the CLH was 17 mL/min/g.
The corresponding values for `Cc1cc(N(C)C)nc(NCC2CCOCC2)n1` are > 250 µM, > 3, 4.80, < 4.30 and 3.8 mL/min/g.
The corresponding values for `COc1cccc(Nc2nc(C)cc(N(C)C)n2)c1` are > 250 µM, > 63, 6.10, < 4.30 and 15 mL/min/g.
For `COc1cc(OC)cc(C(=O)N[C@H]2CC[C@H](Nc3nc(C)cc(N(C)C)n3)CC2)c1`, the inhibition entry in series [5] is “inactive”. The pIC50 was 7.20 against Cannabinoid receptor 1, 5.40 in series [6] and 7.40 on Aurora kinase B. For the same compound, the solubility kinetic in series [1] is > 250 µM. Besides, the selectivity ratio in series [2] was found to be 100. Moreover, the pEC50 in the series with Trypanosoma cruzi is 6.40. In addition, the CLH in [3] was determined as 4.2 mL/min/g.
With `Cc1cc(N(C)C)nc(N[C@H]2CC[C@H](NC(=O)c3ccccc3)CC2)n1`, the solubility kinetic in [1] was > 250 µM. In addition, in series [2], the selectivity ratio is > 40. The pEC50 in the series on Trypanosoma cruzi is 5.90; in the series on Vero, < 4.30.
As for `Cc1cc(N(C)C)nc(Nc2ccc(C(=O)N3CCCCC3)cc2)n1`, the selectivity ratio in series [2] is > 25. Besides, the pEC50 in the series with Vero was < 4.30.
Regarding `Cc1cc(N(C)C)nc(NCc2ccccc2)n1`, in [5], the inhibition entry was “inactive”. Moreover, the solubility kinetic in [1] is > 250 µM. The selectivity ratio in series [2] was > 16. Also, in the series with Vero, the pEC50 was < 4.30. The CLH in series [3] was found to be 28 mL/min/g.
As to `COc1cc(Nc2nc(C)cc(N3CCC(F)(F)C3)n2)ccc1F`, the solubility kinetic in series [1] was > 250 µM. Further, the selectivity ratio in [2] worked out at 4. In addition, the pEC50 with Trypanosoma cruzi is 5.10. For the same compound, the CLH in series [3] was determined as 35 mL/min/g.
Turning to `COc1cc(Nc2nc(CO)cc(N(C)C)n2)ccc1F`, the solubility kinetic in [1] was > 250 µM. In addition, in [2], the selectivity ratio was > 6. For the same compound, the values for the pEC50 in the series with Trypanosoma cruzi and in the series on Vero were 5.10 and < 4.30, respectively. Further, the CLH in series [3] came out at 35 mL/min/g.
The like results for `CCOC1CCCN(c2cc(C)nc(Nc3ccc(F)c(OC)c3)n2)C1` (centres undefined) were, in that order, > 250 µM, 16, 5.80, 4.60 and 35 mL/min/g.
On to `COc1cc(Nc2nc(C(C)C)cc(N(C)C)n2)ccc1F`, for which, in series [1], the solubility kinetic turned out to be 170 µM (≈ 51.7 µg/mL). In addition, in series [2], the selectivity ratio was > 25. Besides, in the series on Vero, the negative logarithm of the EC50 (pEC50) was < 4.30. Further, in series [3], the CLH was 50 mL/min/g.
For the compound `COc1ccc(Nc2nc(C)cc(N(C)C)n2)cc1`, in series [1], the solubility kinetic was > 250 µM. Also, the selectivity ratio in series [2] was > 32. The pEC50 in the series with Trypanosoma cruzi is 5.80; with Vero it was < 4.30. In addition, the CLH in [3] stood at 10 mL/min/g.
On to `Cc1cc(N(C)C)nc(N[C@H](C)c2ccccc2)n1`, for which, in series [1], the solubility kinetic was > 250 µM. For the same compound, the selectivity ratio in series [2] was > 40. The figures for the pEC50 in the series on Trypanosoma cruzi and in the series with Vero were 5.90 and < 4.30, respectively. The CLH in series [3] came out at 11 mL/min/g.

For orientation: pEC50 means the EC50 on a negative log10 scale, so that one unit is a factor of ten. One may read the pIC50 as the negative decadic logarithm of the IC50, by convention in mol/L.

The values above are taken from ChEMBL document CHEMBL4229528, “2,4-Diamino-6-methylpyrimidines for the potential treatment of Chagas' disease” (Bioorg Med Chem Lett, 2018).
